Common to all, as to assay type: functional, cell-based
One experiment relates to MIA PaCa-2. Description: Antiproliferative activity against human MIAPaCa2 cells after 48 hrs by sulforhodamine B assay. Particulars: MIA PaCa-2, 48 h. The procedure, abridged:
(§1)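 Cells grown in DMEM with 10% FBS at 37 °C under 5% CO2. Plated cells were allowed 24 h before drug, then exposed continuously for 48 h at 0.01, 0.1, 1, 10 and 100 μM. Monolayers were fixed with cold 10% TCA for 1 h at 4 °C and stained with 0.057% SRB in 1% acetic acid for 30 min. Bound dye was read at 510 nm. IC50 is the 50% growth-inhibitory concentration, using time-zero and control readings.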
In general terms: The SRB assay estimates cell density from bound dye.

For a further experiment, the system named is MDA-MB-231. The experiment is described as follows: Antiproliferative activity against human MDA-MB-231 cells after 48 hrs by sulforhodamine B assay. The following applies: MDA-MB-231, 48 h. In a few lines: as §1
For the next experiment, the system named is A549. The experiment is described as follows: Antiproliferative activity against human A549 cells after 48 hrs by sulforhodamine B assay. The following applies: A549, 48 h. In a few lines:
as §1

The test system of the next experiment is HeLa. Description: Antiproliferative activity against human HeLa cells after 48 hrs by sulforhodamine B assay. The procedure, abridged:
as §1

Molecules are shown by their SMILES.

As usually defined, the IC50 is the concentration at which inhibition is half-maximal. Lower therefore signals inhibition by little substance. Regarding `COc1ccc2nc(-c3ccc(N/C=C\C(=O)c4cc(OC)c(OC)c(OC)c4)c(C)c3)sc2c1`, the IC50 in the experiment with MIA PaCa-2 amounted to 10 µM; with MDA-MB-231, 17 µM; in the experiment on A549, 11.1 µM; in the experiment with HeLa, 16.1 µM.
As to `COc1cc(C(=O)/C=C\Nc2ccc(-c3nc4cc(OC)c(OC)c(OC)c4s3)cc2C)c(Br)c(OC)c1OC`, the IC50 with MIA PaCa-2 came out at 24.3 µM; in the experiment on MDA-MB-231 it was 7.3 µM; with A549 it was 10.3 µM; in the experiment on HeLa, 14.3 µM.
In the case of `COc1ccc(C(=O)/C=C\Nc2ccc(-c3nc4cc(OC)c(OC)c(OC)c4s3)cc2)cc1[N+](=O)[O-]`, the IC50 worked out at 15.9 µM with MIA PaCa-2, 17.1 µM in the experiment on MDA-MB-231, 21.2 µM in the experiment with A549 and 11.4 µM in the experiment on HeLa.
Take `COc1ccc(C(=O)/C=C\Nc2ccc(-c3nc4cc(OC)c(OC)c(OC)c4s3)cc2)cc1O`: the IC50 in the experiment on MIA PaCa-2 worked out at 32.8 µM; in the experiment with MDA-MB-231, 18.1 µM; in the experiment with A549, 23 µM; with HeLa, 14.1 µM.
Take `COc1cc(OC)c2sc(-c3ccc(N/C=C\C(=O)c4ccc(OC)c(F)c4)cc3)nc2c1`: the IC50 was determined as 4.3 µM with MIA PaCa-2, 6.7 µM in the experiment with MDA-MB-231, 5.3 µM in the experiment on A549 and 7.3 µM in the experiment on HeLa.
In the case of `COc1cc(OC)c2sc(-c3ccc(N/C=C\C(=O)c4cc(OC)c(OC)c([N+](=O)[O-])c4)cc3)nc2c1`, the IC50 in the experiment on MIA PaCa-2 came to 12.7 µM; with MDA-MB-231, 3.06 µM; with A549 it was 13 µM; with HeLa, 19 µM.
As for `COc1ccc(C(=O)/C=C\Nc2ccc(-c3nc4cc(OC)c(OC)c(OC)c4s3)cc2)cc1F`, the IC50 was found to be 19.4 µM in the experiment on MIA PaCa-2, 16.5 µM with MDA-MB-231, 15.5 µM in the experiment on A549 and 7.3 µM with HeLa.
The matching figures for `COc1cc(OC)c2sc(-c3ccc(N/C=C\C(=O)c4cc(OC)c(OC)c(OC)c4Br)cc3)nc2c1`: 19 µM, 16.1 µM, 12 µM and 10.3 µM.
For the compound `COc1cc(C(=O)/C=C\Nc2ccc(-c3nc4cc(OC)c(OC)c(OC)c4s3)cc2)c(Br)c(OC)c1OC`, the IC50 in the experiment on MIA PaCa-2 turned out to be 23.2 µM; in the experiment on MDA-MB-231, 15.6 µM; with A549, 13.6 µM; in the experiment with HeLa, 6.6 µM.
Consider `COc1ccc2nc(-c3ccc(N/C=C\C(=O)c4cc(OC)c(OC)c(OC)c4Br)cc3)sc2c1`, for which the IC50 in the experiment on MIA PaCa-2 was 14.7 µM; in the experiment with MDA-MB-231, 11.1 µM; with A549, 6 µM; in the experiment on HeLa it was 8.02 µM.
Take `COc1cc(C(=O)/C=C\Nc2ccc(-c3nc4cc(OC)c(OC)c(OC)c4s3)cc2C)cc([N+](=O)[O-])c1OC`: the IC50 was determined as 22 µM in the experiment with MIA PaCa-2, 12.8 µM in the experiment on MDA-MB-231, 17.4 µM in the experiment with A549 and 13.1 µM with HeLa.
Turning to `COc1cc(OC)c2sc(-c3ccc(N/C=C\C(=O)c4cc(OC)c(OC)c(OC)c4Br)c(C)c3)nc2c1`, the IC50 in the experiment with MIA PaCa-2 is 16 µM; in the experiment with MDA-MB-231 it was 17.3 µM; in the experiment on A549 it was 14 µM; with HeLa, 14.7 µM.
Turning to `COc1ccc2nc(-c3ccc(N/C=C\C(=O)c4ccc(OC)c(O)c4)cc3)sc2c1`, the IC50 in the experiment with MIA PaCa-2 amounted to 21.9 µM; with MDA-MB-231, 18.9 µM; in the experiment with A549 it was 12.8 µM; with HeLa, 6.9 µM.
As for `COc1cc(OC)c2sc(-c3ccc(N/C=C\C(=O)c4ccc(OC)c(F)c4)c(C)c3)nc2c1`, the IC50 is 16.3 µM with MIA PaCa-2, 13.3 µM in the experiment with MDA-MB-231, 15.3 µM with A549 and 14.7 µM in the experiment on HeLa.
In the case of `COc1cc(C(=O)/C=C\Nc2ccc(-c3nc4cc(OC)c(OC)c(OC)c4s3)cc2)cc([N+](=O)[O-])c1OC`, the IC50 with MIA PaCa-2 was found to be 15.8 µM; in the experiment with MDA-MB-231, 9.8 µM; with A549, 11.8 µM; in the experiment on HeLa, 7.8 µM.
With `COc1ccc(C(=O)/C=C\Nc2ccc(-c3nc4cc(OC)c(OC)c(OC)c4s3)cc2C)cc1O`, the IC50 in the experiment on MIA PaCa-2 was 15.4 µM; in the experiment with MDA-MB-231 it was 12.4 µM; in the experiment on A549, 15.4 µM; in the experiment on HeLa it was 11.4 µM.
`COc1ccc2nc(-c3ccc(N/C=C\C(=O)c4ccc(OC)c([N+](=O)[O-])c4)c(C)c3)sc2c1`: the IC50 with MIA PaCa-2 came out at 23.6 µM; in the experiment with MDA-MB-231 it was 17.6 µM; in the experiment with A549, 13.6 µM; in the experiment with HeLa it was 17.6 µM.
Take `COc1ccc2nc(-c3ccc(N/C=C\C(=O)c4ccc(OC)c(O)c4)c(C)c3)sc2c1`: the IC50 in the experiment on MIA PaCa-2 amounted to 17 µM; in the experiment on MDA-MB-231, 14 µM; in the experiment on A549, 18 µM; with HeLa it was 12 µM.
For the compound `COc1ccc2nc(-c3ccc(N/C=C\C(=O)c4cc(OC)c(OC)c(OC)c4)cc3)sc2c1`, the IC50 in the experiment with MIA PaCa-2 is 31.1 µM; with MDA-MB-231, 19.6 µM; in the experiment with A549, 12.1 µM; in the experiment on HeLa, 14.1 µM.
For `COc1ccc(C(=O)/C=C\Nc2ccc(-c3nc4cc(OC)c(OC)c(OC)c4s3)cc2C)cc1F`, the half-maximal inhibitory concentration (IC50) with MIA PaCa-2 worked out at 1.8 µM; in the experiment on MDA-MB-231 it was 2.9 µM; with A549, 1.69 µM; in the experiment with HeLa, 1.2 µM.
On to `COc1cc(OC)c2sc(-c3ccc(N/C=C\C(=O)c4ccc(OC)c(O)c4)c(C)c3)nc2c1`, for which the IC50 in the experiment on MIA PaCa-2 was determined as 22.1 µM; in the experiment on MDA-MB-231, 3.1 µM; with A549, 14.3 µM; in the experiment with HeLa, 16.1 µM.
The matching figures for `COc1cc(C(=O)/C=C\Nc2ccc(-c3nc4cc(OC)c(OC)c(OC)c4s3)cc2C)cc(OC)c1OC`: 22.8 µM, 12.9 µM, 23.3 µM and 11.1 µM.
The matching figures for `COc1cc(OC)c2sc(-c3ccc(N/C=C\C(=O)c4ccc(OC)c([N+](=O)[O-])c4)c(C)c3)nc2c1`: 13.9 µM, 10.8 µM, 12.1 µM and 9.39 µM.
Regarding `COc1cc(C(=O)/C=C\Nc2ccc(-c3nc4cc(OC)c(OC)c(OC)c4s3)cc2)cc(OC)c1OC`, the IC50 in the experiment on MIA PaCa-2 was found to be 29.1 µM; in the experiment with MDA-MB-231 it was 16.5 µM; in the experiment on A549, 15.5 µM; with HeLa it was 5.3 µM.
Taken in the same sequence, the figures for `COc1cc(OC)c2sc(-c3ccc(N/C=C\C(=O)c4ccc(OC)c(O)c4)cc3)nc2c1` were 11.6 µM, 7.61 µM, 10.6 µM and 12.1 µM.
Take `COc1ccc(C(=O)/C=C\Nc2ccc(-c3nc4cc(OC)c(OC)c(OC)c4s3)cc2C)cc1[N+](=O)[O-]`: the IC50 with MIA PaCa-2 was 23.4 µM; with MDA-MB-231, 12.4 µM; with A549, 9.1 µM; in the experiment on HeLa, 13.4 µM.
Taken in the same sequence, the figures for `COc1ccc2nc(-c3ccc(N/C=C\C(=O)c4cc(OC)c(OC)c(OC)c4Br)c(C)c3)sc2c1` were 23.4 µM, 9.4 µM, 6.4 µM and 13.4 µM.
For the compound `COc1ccc2nc(-c3ccc(N/C=C\C(=O)c4cc(OC)c(OC)c([N+](=O)[O-])c4)c(C)c3)sc2c1`, the half-maximal inhibitory concentration (IC50) in the experiment on MIA PaCa-2 worked out at 12 µM; in the experiment on MDA-MB-231, 5.05 µM; in the experiment on A549, 22.1 µM; with HeLa, 12.1 µM.
Regarding `COc1cc(OC)c2sc(-c3ccc(N/C=C\C(=O)c4cc(OC)c(OC)c(OC)c4)cc3)nc2c1`, the IC50 in the experiment on MIA PaCa-2 is 26.8 µM; in the experiment with MDA-MB-231 it was 15.8 µM; in the experiment on A549, 21.8 µM; with HeLa, 17.8 µM.
Consider `COc1cc(OC)c2sc(-c3ccc(N/C=C\C(=O)c4cc(OC)c(OC)c(OC)c4)c(C)c3)nc2c1`, for which the IC50 in the experiment with MIA PaCa-2 was 17 µM; in the experiment on MDA-MB-231 it was 13.8 µM; with A549 it was 14.4 µM; in the experiment with HeLa it was 16.4 µM.
For `COc1ccc2nc(-c3ccc(N/C=C\C(=O)c4ccc(OC)c([N+](=O)[O-])c4)cc3)sc2c1`, the IC50 with MIA PaCa-2 amounted to 23.6 µM; with MDA-MB-231, 17.6 µM; with A549 it was 13.6 µM; with HeLa, 17.6 µM.
Regarding `COc1cc(OC)c2sc(-c3ccc(N/C=C\C(=O)c4cc(OC)c(OC)c([N+](=O)[O-])c4)c(C)c3)nc2c1`, the IC50 is 10.4 µM in the experiment on MIA PaCa-2, 7.4 µM in the experiment on MDA-MB-231, 15.4 µM in the experiment on A549 and 11.4 µM with HeLa.
With `COc1cc(OC)c2sc(-c3ccc(N/C=C\C(=O)c4ccc(OC)c([N+](=O)[O-])c4)cc3)nc2c1`, the IC50 is 2.9 µM in the experiment with MIA PaCa-2, 12.9 µM with MDA-MB-231, 5.8 µM in the experiment with A549 and 12.9 µM in the experiment on HeLa.
In the case of `COc1ccc2nc(-c3ccc(N/C=C\C(=O)c4cc(OC)c(OC)c([N+](=O)[O-])c4)cc3)sc2c1`, the IC50 in the experiment on MIA PaCa-2 turned out to be 25.6 µM; in the experiment on MDA-MB-231, 7.61 µM; in the experiment with A549 it was 21.6 µM; in the experiment with HeLa, 16.1 µM.

The record behind these values is ChEMBL document CHEMBL4261486, “2-Arylaminobenzothiazole-arylpropenone conjugates as tubulin polymerization inhibitors” (Medchemcomm, 2017).
